ChEMBL document CHEMBL1806447, “Semi-synthesis and antitumor activity of 6-isomers of 5, 8-O-dimethyl acylshikonin derivatives” (Eur J Med Chem, 2011)

Legend:
MCF7 = assay: Antitumor activity against human MCF7 cells after 24 hrs by MTT assay; format: functional, cell-based; details: MCF7, 24 h
Procedure, shortened: (§1)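 Seeded at 5.0 × 10⁴ cells/mL and cultured 24 h, then exposed 24 h to serial dilutions made from a DMSO solution. MTT (5 mg/mL) added for 4 h, formazan dissolved in DMSO, A570 read. IC50 taken by linear regression of concentration-response curves; mean of at least three independent experiments.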

[1] = Cytotoxicity against human HSF cells after 24 hrs by MTT assay; format: cell-based; procedure, shortened: as §1
MDA-MB-231 = assay: Antitumor activity against human MDA-MB-231 cells after 24 hrs by MTT assay; format: functional, cell-based; details: MDA-MB-231, 24 h; procedure, shortened: as §1
HCT-15 = assay: Antitumor activity against human HCT15 cells after 24 hrs by MTT assay; format: functional, cell-based; details: HCT-15, 24 h; procedure, shortened: as §1
CNE = assay: Antitumor activity against human CNE cells after 24 hrs by MTT assay; format: functional, cell-based; procedure, shortened: as §1
K562 = assay: Antitumor activity against human K562 cells after 24 hrs by MTT assay; format: functional, cell-based; details: K562, 24 h; procedure, shortened: as §1
L929 = assay: Cytotoxicity against mouse L929 cells after 24 hrs by MTT assay; format: cell-based; details: L929, 24 h; procedure, shortened: as §1
CCRF S-180 [2] = assay: Antitumor activity against mouse S180 cells xenografted in KM mouse assessed as tumor weight inhibition rate at 25 mg/kg, ip administered qd for 9 days measured on 10th day; format: functional; details: CCRF S-180, ip, 216 h, route intraperitoneal
Procedure, shortened: (§2)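 S-180 sarcoma cells (2 × 10⁶ in 0.2 ml saline) injected subcutaneously at the femur of male SPF KM mice, seven weeks old, 18–22 g; groups of 10. Dosing began 24 h later, i.p. once daily for 9 days, in 0.5% DMSO/1% Tween 80 diluted with saline; controls received vehicle. Body weight followed; tumors excised and weighed on day 10. Inhibition = (control − treated mean tumor weight)/control × 100%.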

Mus musculus = assay: Toxicity in KM mouse harboring mouse S180 cells xenograft assessed as body weight change at 25 mg/kg, ip administered qd for 9 days measured on 10th day (reference value: +39.1%); format: organism-based, CCRF S-180; parameters: dose 25 mg/kg, route intraperitoneal; details: in vivo, 216 h; procedure, shortened: as §2
CCRF S-180 [3] = assay: Antitumor activity against mouse S180 cells xenografted in KM mouse assessed as decrease in tumor weight at 25 mg/kg, ip administered qd for 9 days measured on 10th day (reference value: 2.07+/- 0.42g); format: functional; details: route intraperitoneal; procedure, shortened: as §2

| Structure (SMILES) | IC50 (MCF7) [µM] | IC50 [1] [µM] | IC50 (MDA-MB-231) [µM] | also measured |
| --- | --- | --- | --- | --- |
| COc1cc([C@@H](CC=C(C)C)OC(=O)C(C)C)c(OC)c2c1C(=O)C=CC2=O | 3.7 | 69.3 | 2.8 | – |
| COc1cc([C@@H](CC=C(C)C)OC(=O)c2ccncc2)c(OC)c2c1C(=O)C=CC2=O | 6.3 | > 100 | 1.2 | – |
| COc1cc([C@@H](CC=C(C)C)OC(=O)c2ccc([N+](=O)[O-])cc2)c(OC)c2c1C(=O)C=CC2=O | 15.2 | > 100 | 16.8 | – |
| C/C=C/C(=O)O[C@H](CC=C(C)C)c1cc(OC)c2c(c1OC)C(=O)C=CC2=O | 3.3 | 74.9 | 1.5 | – |
| COc1cc([C@@H](CC=C(C)C)OC(=O)c2ccco2)c(OC)c2c1C(=O)C=CC2=O | 2.7 | > 100 | 1.3 | – |
| CCC(=O)O[C@H](CC=C(C)C)c1cc(OC)c2c(c1OC)C(=O)C=CC2=O | 6.2 | 78.6 | 2.5 | – |
| COc1ccc(CC(=O)O[C@H](CC=C(C)C)c2cc(OC)c3c(c2OC)C(=O)C=CC3=O)cc1 | 5.5 | > 100 | 2.3 | – |
| COc1cc([C@@H](CC=C(C)C)OC(=O)/C=C/c2ccccc2)c(OC)c2c1C(=O)C=CC2=O | 3.9 | > 100 | 2.4 | – |
| COc1cc([C@@H](CC=C(C)C)OC(=O)C2CCOC2)c(OC)c2c1C(=O)C=CC2=O (stereo partly specified) | 1.1 | 69.4 | 0.2 | – |
| COc1cc([C@@H](CC=C(C)C)OC(=O)c2ccoc2)c(OC)c2c1C(=O)C=CC2=O | 1.3 | > 100 | 0.4 | – |
| COc1ccc(/C=C/C(=O)O[C@H](CC=C(C)C)c2cc(OC)c3c(c2OC)C(=O)C=CC3=O)cc1OC | 7.7 | > 100 | 5 | – |
| CCC(C)C(=O)O[C@H](CC=C(C)C)c1cc(OC)c2c(c1OC)C(=O)C=CC2=O (stereo partly specified) | 4.5 | 93.6 | 5.9 | – |
| COc1cc([C@@H](CC=C(C)C)OC(=O)c2ccccc2)c(OC)c2c1C(=O)C=CC2=O | 6.7 | > 100 | 2.2 | – |
| COc1cc([C@@H](CC=C(C)C)OC(=O)C2CCCO2)c(OC)c2c1C(=O)C=CC2=O (stereo partly specified) | 2.5 | > 100 | 0.6 | IC50 (HCT-15): 18.6 µM; IC50 (CNE): 20.6 µM; IC50 (K562): 11.2 µM; IC50 (L929): > 100 µM |
| COc1cc([C@H](O)CC=C(C)C)c(OC)c2c1C(=O)C=CC2=O | 9.2 | 79.6 | 4.1 | – |
| COc1cc([C@@H](CC=C(C)C)OC(=O)CCc2ccccc2)c(OC)c2c1C(=O)C=CC2=O | 5.9 | > 100 | 3.7 | – |
| CCCC(=O)O[C@H](CC=C(C)C)c1cc(OC)c2c(c1OC)C(=O)C=CC2=O | 5.1 | 86.3 | 4.3 | – |
| COc1cc([C@@H](CC=C(C)C)OC(C)=O)c(OC)c2c1C(=O)C=CC2=O | 4.9 | > 100 | 3.4 | IC50 (HCT-15): 19.3 µM; IC50 (CNE): 58 µM; IC50 (K562): 15.3 µM; IC50 (L929): > 100 µM |
| COc1ccc(C(=O)O[C@H](CC=C(C)C)c2cc(OC)c3c(c2OC)C(=O)C=CC3=O)cc1 | 8.3 | 88.3 | 1.4 | – |
| COc1cc([C@@H](CC=C(C)C)OC(=O)c2cccnc2)c(OC)c2c1C(=O)C=CC2=O | 17.4 | 91.7 | 6 | – |
| COc1ccc(OC)c2c1C(=O)C=C([C@@H](CC=C(C)C)OC(C)=O)C2=O | – | – | 7.2 | IC50 (HCT-15): 29.6 µM; IC50 (CNE): 23.1 µM; IC50 (L929): > 100 µM |
| COc1ccccc1C(=O)O[C@H](CC=C(C)C)c1cc(OC)c2c(c1OC)C(=O)C=CC2=O | 21.3 | > 100 | 4.4 | – |
| O=c1[nH]cc(F)c(=O)[nH]1 [FLUOROURACIL] | – | – | – | inhibition in vivo at 25 mg/kg (CCRF S-180 [2]): 46.5%; Activity (Mus musculus): 34.7%; Activity (CCRF S-180 [3]): 1.11 g |
| CC(C)=CC[C@@H](O)C1=CC(=O)c2c(O)ccc(O)c2C1=O [SHIKONIN] | – | – | 6.6 | IC50 (HCT-15): 7.3 µM; IC50 (CNE): 0.7 µM; IC50 (L929): 3.2 µM |
| COc1ccc(OC)c2c1C(=O)C=C([C@@H](CC=C(C)C)OC(=O)C1CCCO1)C2=O (stereo partly specified) | – | – | 2.1 | IC50 (HCT-15): 12.7 µM; IC50 (CNE): 16.5 µM; IC50 (L929): > 100 µM |
